Measured values: ChEMBL document CHEMBL1148728, “Synthesis, biological activity, and crystal structure of potent nonnucleoside inhibitors of HIV-1 reverse transcriptase that retain activity against mutant forms of the enzyme” (J Med Chem, 2007)
Activity calls are given as the source filed them. The calls are words filed in the database; no cut-off is given here.

Assays:
[1] = system: Human immunodeficiency virus 1; assay: Antiviral activity against HIV1 with RT V108I mutation by cytopathic cell killing assay; type: functional, organism-based
[2] = Toxicity against CEM cells; type: cell-based; conditions: human, CEM (CCRF-CEM) cells; read-out: TC50 (the source's name)
[3] = system: Human immunodeficiency virus 1; assay: Antiviral activity against HIV1 with RT Y181C mutation by cytopathic cell killing assay; type: functional, organism-based
[4] = system: Human immunodeficiency virus 1; assay: Antiviral activity against wild type HIV1 NL4-3 by cytopathic cell killing assay; type: functional, organism-based; conditions: Human immunodeficiency virus 1, NL4-3
Summary of the method: (§1)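 Cell-based assay in HIV-1-infected CEM cells, read out as protection from virus-induced cell killing.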

[5] = system: Human immunodeficiency virus 1; assay: Antiviral activity against HIV1 with RT K103N mutation by cytopathic cell killing assay; type: functional, organism-based
[6] = system: Human immunodeficiency virus 1; assay: Antiviral activity against HIV1 infected CEM cells; type: functional, organism-based; conditions: for EC50: Human immunodeficiency virus 1, CCRF-CEM; for Activity: CCRF-CEM; summary of the method: as §1
[7] = system: Human immunodeficiency virus 1; assay: Antiviral activity against HIV1 with RT L100I mutation by cytopathic cell killing assay; type: functional, organism-based
[8] = system: Human immunodeficiency virus 1; assay: Antiviral activity against HIV1 with RT Y188C mutation by cytopathic cell killing assay; type: functional, organism-based
[9] = system: Human immunodeficiency virus 1; assay: Antiviral activity against HIV1 with RT K101E mutation by cytopathic cell killing assay; type: functional, organism-based
[10] = system: Human immunodeficiency virus 1; assay: Antiviral activity against HIV1 with RT V106A mutation by cytopathic cell killing assay; type: functional, organism-based
[11] = target: Human immunodeficiency virus type 1 reverse transcriptase (Human immunodeficiency virus 1, UniProt Q72547); assay: Inhibition of HIV1 NL4-3 reverse transcriptase
[12] = target: Human immunodeficiency virus type 1 reverse transcriptase (Human immunodeficiency virus 1) (UniProt Q72547); assay: Inhibition of HIV1 reverse transcriptase at 1 uM
Summary of the method: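 Wild-type HIV-1 RT enzyme screen with rC-dG template-primer. Percent inhibition is the mean of two experiments, each run in triplicate.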

Row | Compound | EC50 [1] | CC50 [2] | EC50 [3] | EC50 [4] | EC50 [5] | EC50 [6] | EC50 [7] | EC50 [8] | EC50 [9] | EC50 [10] | IC50 [11] | inhibition [12] | Activity [6]
1 | CC(=O)OCc1cccc2c1nc(-c1c(F)cccc1F)n2Cc1c(F)cccc1F | 13 nM | 55800 nM | 2320 nM | 62 nM | 27 nM | 59 nM | 68 nM | 33 nM | 25 nM | 4500 nM | – | – | –
2 | CN(C)c1cccc2c1nc(-c1c(F)cccc1F)n2Cc1c(F)cccc1F | – | > 100000 nM | – | – | – | 2370 nM | – | – | – | – | 40000 nM | – | –
3 | COCc1cccc2c1nc(-c1c(F)cccc1F)n2Cc1c(F)cccc1F | – | – | – | – | – | 60 nM | – | – | – | – | – | – | –
4 | OCc1cccc2c1nc(-c1c(F)cccc1F)n2Cc1c(F)cccc1F | 23 nM | 58100 nM | 720 nM | 48 nM | 13600 nM | 23 nM | 20 nM | 170 nM | 5000 nM | 5900 nM | – | – | –
5 | Cc1ccnc2c1NC(=O)c1cccnc1N2C1CC1 [NEVIRAPINE] | 200 nM | – | 4900 nM | 100 nM | 1090 nM | 35 nM | 720 nM | 100 nM | 1100 nM | 2360 nM | – | – | –
6 | CC(=O)Nc1cccc2c1nc(-c1c(F)cccc1F)n2Cc1c(F)cccc1F | – | 39300 nM | > 100000 nM | 1970 nM | > 100000 nM | 1480 nM | 3250 nM | – | – | – | 54700 nM | – | –
7 | Oc1cccc2c1nc(-c1c(F)cccc1F)n2Cc1c(F)cccc1F | – | > 100000 nM | – | – | – | 650 nM | – | – | – | – | – | – | –
8 | Cc1cccc2nc(-c3c(F)cccc3F)n(Cc3c(F)cccc3F)c12 | – | – | – | – | – | – | – | – | – | – | – | 1% | –
9 | O=Cc1cccc2c1nc(-c1c(F)cccc1F)n2Cc1c(F)cccc1F | – | 820 nM | – | – | – | 120 nM | – | – | – | – | – | – | –
10 | Fc1cccc(F)c1Cn1c(-c2c(F)cccc2F)nc2c(Br)cccc21 | 4200 nM | 24500 nM | 10700 nM | 500 nM | > 20000 nM | 370 nM | 500 nM | 3700 nM | > 20000 nM | – | 1610 nM | 78% | –
11 | CC(=O)N(C)c1cccc2c1nc(-c1c(F)cccc1F)n2Cc1c(F)cccc1F | > 10000 nM | > 100000 nM | 400 nM | 40 nM | > 10000 nM | 20 nM | 1660 nM | 540 nM | 640 nM | 50 nM | 320 nM | – | –
12 | N=C(NO)c1cccc2c1nc(-c1c(F)cccc1F)n2Cc1c(F)cccc1F | – | 23100 nM | – | – | – | 190 nM | – | – | – | – | – | – | –
13 | CC(=O)NCc1cccc2c1nc(-c1c(F)cccc1F)n2Cc1c(F)cccc1F | – | 20800 nM | – | – | – | – | – | – | – | – | – | – | inactive
14 | COC(=O)c1cccc2c1nc(-c1c(F)cccc1F)n2Cc1c(F)cccc1F | – | 57700 nM | – | – | – | – | – | – | – | – | 158000 nM | – | inactive
15 | Fc1cccc(F)c1Cn1c(-c2c(F)cccc2F)nc2ccccc21 | – | 18800 nM | – | – | – | 1700 nM | – | – | – | – | 110 nM | 50% | –
16 | Fc1cccc(F)c1Cn1c(-c2c(F)cccc2F)nc2c(Cl)cccc21 | 3200 nM | 30400 nM | 8400 nM | 500 nM | 10200 nM | 440 nM | 300 nM | 3400 nM | > 20000 nM | – | 2630 nM | 75% | –
17 | Fc1cccc(F)c1Cn1c(-c2c(F)cccc2F)nc2ccc(Cl)cc21 | – | – | – | – | – | – | – | – | – | – | – | 69% | –
18 | Fc1cccc(F)c1Cn1c(-c2c(F)cccc2F)nc2c(CCl)cccc21 | 210 nM | 13400 nM | 2380 nM | 160 nM | 3340 nM | 180 nM | 80 nM | 570 nM | 460 nM | 4700 nM | – | – | –
19 | CNc1cccc2c1nc(-c1c(F)cccc1F)n2Cc1c(F)cccc1F | – | 27200 nM | – | – | – | 1700 nM | – | – | – | – | 4940 nM | – | –
20 | Fc1cccc(F)c1Cn1c(-c2c(F)cccc2F)nc2cc(Br)ccc21 | – | – | – | – | – | – | – | – | – | – | – | 43% | –

Row | Compound | EC50 [1] | CC50 [2] | EC50 [3] | EC50 [4] | EC50 [5] | EC50 [6] | EC50 [7] | EC50 [8] | EC50 [9] | EC50 [10] | IC50 [11] | inhibition [12] | Activity [6]
21 | CC(=O)N(C)Cc1cccc2c1nc(-c1c(F)cccc1F)n2Cc1c(F)cccc1F | – | 20600 nM | – | – | – | 580 nM | – | – | – | – | – | – | –
22 | NC(=O)c1cccc2c1nc(-c1c(F)cccc1F)n2Cc1c(F)cccc1F | – | > 100000 nM | – | – | – | 4900 nM | – | – | – | – | – | – | –
23 | O=[N+]([O-])c1cccc2c1nc(-c1c(F)cccc1F)n2Cc1c(F)cccc1F | – | 30100 nM | – | – | – | 2400 nM | – | – | – | – | 1880 nM | – | –
24 | Cc1ccc2nc(-c3c(F)cccc3F)n(Cc3c(F)cccc3F)c2c1 | – | – | – | – | – | – | – | – | – | – | – | 42% | –
25 | NCc1cccc2c1nc(-c1c(F)cccc1F)n2Cc1c(F)cccc1F | 2510 nM | 49300 nM | 12800 nM | 1360 nM | > 50000 nM | 37 nM | – | 11600 nM | 1490 nM | 9230 nM | – | – | –
26 | Cc1cccc2c1nc(-c1c(F)cccc1F)n2Cc1c(F)cccc1F | 2800 nM | > 100000 nM | 6000 nM | 500 nM | 8100 nM | 440 nM | 300 nM | 2300 nM | 16700 nM | – | 200 nM | 71% | –
27 | Cc1cc(C)c2nc(-c3c(F)cccc3F)n(Cc3c(F)cccc3F)c2c1 | – | – | – | – | – | – | – | – | – | – | – | 37% | –
28 | N#CCc1cccc2c1nc(-c1c(F)cccc1F)n2Cc1c(F)cccc1F | – | – | 2200 nM | 60 nM | 4200 nM | 60 nM | – | – | – | – | – | – | –
29 | N#Cc1cccc2c1nc(-c1c(F)cccc1F)n2Cc1c(F)cccc1F | – | 26700 nM | – | – | – | 430 nM | – | – | – | – | – | – | –
30 | [N-]=[N+]=NCc1cccc2c1nc(-c1c(F)cccc1F)n2Cc1c(F)cccc1F | 26 nM | > 100000 nM | 280 nM | 45 nM | 1480 nM | 45 nM | 80 nM | 220 nM | 600 nM | 610 nM | – | – | –
31 | CC(C)c1cccc2c1nc(-c1c(F)cccc1F)n2Cc1c(F)cccc1F | – | 27000 nM | – | – | – | 6340 nM | – | – | – | – | – | – | –
32 | Cc1ccc2c(nc(-c3c(F)cccc3F)n2Cc2c(F)cccc2F)c1C | – | – | – | – | – | – | – | – | – | – | – | 26% | –
33 | Nc1cccc2c1nc(-c1c(F)cccc1F)n2Cc1c(F)cccc1F | 3300 nM | 26300 nM | 9200 nM | 400 nM | 3100 nM | 460 nM | 1200 nM | 2000 nM | > 20000 nM | – | 280 nM | – | –
34 | O=C(O)c1cccc2c1nc(-c1c(F)cccc1F)n2Cc1c(F)cccc1F | – | 23500 nM | – | – | – | – | – | – | – | – | – | – | inactive
35 | O=[N+]([O-])c1ccc2c(c1)nc(-c1c(F)cccc1F)n2Cc1c(F)cccc1F | – | – | – | – | – | – | – | – | – | – | – | 30% | –
36 | Fc1cccc(F)c1Cn1c(-c2c(F)cccc2F)nc2cc(Cl)ccc21 | – | – | – | – | – | – | – | – | – | – | – | 48% | –
37 | Cc1ccc2c(c1)nc(-c1c(F)cccc1F)n2Cc1c(F)cccc1F | – | – | – | – | – | – | – | – | – | – | – | 22% | –
38 | CCc1cccc2c1nc(-c1c(F)cccc1F)n2Cc1c(F)cccc1F | > 50000 nM | 26100 nM | 7180 nM | 900 nM | > 50000 nM | 820 nM | 2480 nM | – | > 50000 nM | – | 17500 nM | – | –
39 | COc1cccc2c1nc(-c1c(F)cccc1F)n2Cc1c(F)cccc1F | 2820 nM | 44300 nM | 260 nM | 60 nM | > 50000 nM | 60 nM | 160 nM | – | 2820 nM | – | 7.3 nM | – | –
40 | CN(C)C(=O)c1cccc2c1nc(-c1c(F)cccc1F)n2Cc1c(F)cccc1F | – | 80100 nM | – | – | – | – | – | – | – | – | – | – | inactive
